Our source for the KA values is ChEMBL document CHEMBL2311348, “The extremo-α-carbonic anhydrase (CA) from Sulfurihydrogenibium azorense, the fastest CA known, is highly activated by amino acids and amines” (Bioorg Med Chem Lett, 2013).

For assay [1], the system named is Sulfurihydrogenibium azorense. Put plainly: Activation of Sulfurihydrogenibium azorense recombinant alpha carbonic anhydrase by stopped flow CO2 hydrase method. The method in brief: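 Full-length recombinant enzyme in a stopped-flow CO2 hydration assay at 25 °C: 0.2 mM phenol red read at its absorbance maximum, 10 mM Hepes pH 7.5, 0.1 M NaClO4, 10 s traces, CO2 1.7–17 mM. Activators were diluted from 10 mM water stocks down to 0.001 µM and preincubated with enzyme for 15 min at room temperature. Uncatalyzed rates were subtracted. kcat was measured at 10 µM activator. KA came from a steady-state equation, mean of ≥3 determinations.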

In assay [2] the test system is Sulfurihydrogenibium yellowstonense. The experiment in a line: Activation of Sulfurihydrogenibium yellowstonense recombinant CA by stopped flow CO2 hydrase method.

`N[C@H](Cc1c[nH]cn1)C(=O)O`: the KA was determined as 0.09 µM in assay [1] and 0.012 µM in assay [2].
Regarding `N[C@@H](Cc1ccc(O)cc1)C(=O)O`, the KA in assay [1] is 0.052 µM; in assay [2], 0.001 µM.
Taken in the same sequence, the figures for `NCCc1c[nH]c2ccc(O)cc12` were 0.007 µM and 0.021 µM.
Taken in the same sequence, the figures for `N[C@H](Cc1c[nH]c2ccccc12)C(=O)O` were 0.003 µM and 0.002 µM.
With `NCc1ccccn1`, the figures for the KA in assay [1] and in assay [2] were 0.081 µM and 0.1 µM, respectively.
For the compound `Nc1ccc(C[C@H](N)C(=O)O)cc1`, the results for the KA in assay [1] and in assay [2] were 0.09 µM and 0.97 µM, respectively.
On to `N[C@@H](Cc1c[nH]c2ccccc12)C(=O)O`, for which the KA worked out at 0.023 µM in assay [1] and 0.007 µM in assay [2].
Regarding `N[C@H](Cc1ccc(O)c(O)c1)C(=O)O`, the KA in assay [1] is 0.89 µM; in assay [2], 0.43 µM.
As for `NCCc1c[nH]cn1`, the results for the KA in assay [1] and in assay [2] were 0.1 µM and 0.08 µM, respectively.
On to `N[C@H](Cc1ccc(O)cc1)C(=O)O`, for which the results for the KA in assay [1] and in assay [2] were 0.11 µM and 0.83 µM, respectively.
For `NCCc1ccccn1`, in that order: 0.34 µM and 0.33 µM.
In the case of `NCCN1CCOCC1`, the results for the KA in assay [1] and in assay [2] were 1.15 µM and 0.1 µM, respectively.
`N[C@@H](Cc1c[nH]cn1)C(=O)O`: the figures for the KA in assay [1] and in assay [2] were 0.071 µM and 0.11 µM, respectively.
As to `CNC[C@@H](O)c1ccc(O)c(O)c1`, the KA in assay [1] is 0.074 µM; in assay [2], 0.68 µM.
As to `NCCc1ccc(O)c(O)c1`, the KA in assay [1] was 0.011 µM; in assay [2], 0.037 µM.
Regarding `N[C@@H](Cc1ccc(O)c(O)c1)C(=O)O`, the KA in assay [1] was 0.004 µM; in assay [2] it was 0.09 µM.
On to `NCCN1CCNCC1`, for which the results for the KA in assay [1] and in assay [2] were 0.076 µM and 0.09 µM, respectively.
